Measurements reported in ChEMBL document CHEMBL1944618, “Synthesis and antifungal activity of a new series of 2-(1H-imidazol-1-yl)-1-phenylethanol derivatives” (Eur J Med Chem, 2012).
Converted amounts (≈) assume the structure as drawn.

Tests used:
Type in all cases: functional
Candida albicans [1] = assay: Antifungal activity against Candida albicans after 48 hrs by M27-A3 CLSI method
Summary of the method: (§1)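 Broth microdilution in RPMI 1640, two-fold serial dilutions, final test range 0.125–64 µg mL-1 (fluconazole reference 0.0078–128 µg mL-1). Inoculum 1.0×10^3–1.5×10^3 cells mL-1 from yeasts grown 24 h at 35 °C on Sabouraud dextrose agar. Incubation 35 °C, read at 48 h. MIC = lowest concentration giving >50% turbidity decrease versus growth control. Run three times in triplicate. C. parapsilosis ATCC22019 served as QC.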

Candida tropicalis [2] = assay: Antifungal activity against Candida tropicalis PMC 0910 after 48 hrs by M27-A3 CLSI method; conditions: PMC 0910, 48 h; summary of the method: as §1
Candida albicans [3] = assay: Antifungal activity against Candida albicans ATCC 3153 after 48 hrs by M27-A3 CLSI method; conditions: ATCC 3153, 48 h; summary of the method: as §1
Candida parapsilosis [4] = assay: Antifungal activity against Candida parapsilosis DSM 11224 after 48 hrs by M27-A3 CLSI method; conditions: Lodderomyces parapsilosis, DSM 11224, 48 h; read-out: MIC; summary of the method: as §1
Candida albicans [5] = assay: Antifungal activity against Candida albicans ATCC 76615 after 48 hrs by M27-A3 CLSI method; conditions: ATCC 76615, 48 h; summary of the method: as §1
Nakaseomyces glabratus = assay: Antifungal activity against Candida glabrata PMC 0805 after 48 hrs by M27-A3 CLSI method; conditions: PMC 0805, 48 h; summary of the method: as §1
Pichia kudriavzevii [6] = assay: Antifungal activity against Candida krusei PMC 0613 after 48 hrs by M27-A3 CLSI method; conditions: Pichia kudriavzevii, PMC 0613, 48 h; read-out: MIC; summary of the method: as §1
Candida tropicalis [7] = assay: Antifungal activity against Candida tropicalis DSM 11953 after 48 hrs by M27-A3 CLSI method; conditions: DSM 11953, 48 h; summary of the method: as §1
Candida albicans [8] = assay: Antifungal activity against Candida albicans ATCC 10231 after 48 hrs by M27-A3 CLSI method; conditions: ATCC 10231, 48 h; summary of the method: as §1
Candida = assay: Antifungal activity against Candida sp. after 48 hrs by M27-A3 CLSI method; summary of the method: as §1
Pichia kudriavzevii [9] = assay: Antifungal activity against Candida krusei DSM 6128 after 48 hrs by M27-A3 CLSI method; conditions: DSM 6128, 48 h; summary of the method: as §1
Candida parapsilosis [10] = assay: Antifungal activity against Candida parapsilosis ATCC 22019 after 48 hrs by M27-A3 CLSI method; conditions: Lodderomyces parapsilosis, ATCC 22019, 48 h; summary of the method: as §1
Candida albicans [11] = assay: Antifungal activity against Candida albicans ATCC 24433 after 48 hrs by M27-A3 CLSI method; conditions: Candida albicans, ATCC 24433, 48 h; read-out: MIC; summary of the method: as §1

SMILES	MIC (Candida albicans [1])	MIC50 (Candida albicans [1])	MIC90 (Candida albicans [1])	MIC (Candida tropicalis [2])	MIC (Candida albicans [3])	MIC (Candida parapsilosis [4])	MIC (Candida albicans [5])	MIC (Nakaseomyces glabratus)	MIC (Pichia kudriavzevii [6])	MIC (Candida tropicalis [7])	MIC (Candida albicans [8])	MIC (Candida)	MIC50 (Candida)	MIC90 (Candida)	MIC (Pichia kudriavzevii [9])	MIC (Candida parapsilosis [10])	MIC (Candida albicans [11])
OC(Cn1ccnc1)c1ccccc1 (racemic)	107 mg/L (≈ 567 µM)	128 mg/L (≈ 680 µM)	128 mg/L (≈ 680 µM)	> 64 mg/L	≥ 64 mg/L	≥ 64 mg/L	> 64 mg/L	> 64 mg/L	> 64 mg/L	64 mg/L (≈ 340 µM)	> 64 mg/L	98.5 mg/L (≈ 523 µM)	64 mg/L (≈ 340 µM)	128 mg/L (≈ 680 µM)	> 64 mg/L	≥ 64 mg/L	64 mg/L (≈ 340 µM)
O=C(OC(Cn1ccnc1)c1ccc(C(F)(F)F)cc1)c1cccc(C(F)(F)F)c1 (racemic)	91.4 mg/L (≈ 213 µM)	64 mg/L (≈ 149 µM)	128 mg/L (≈ 299 µM)	32 mg/L (≈ 74.7 µM)	≥ 64 mg/L	> 64 mg/L	≥ 64 mg/L	> 64 mg/L	64 mg/L (≈ 149 µM)	> 64 mg/L	64 mg/L (≈ 149 µM)	100 mg/L (≈ 233 µM)	128 mg/L (≈ 299 µM)	128 mg/L (≈ 299 µM)	> 64 mg/L	64 mg/L (≈ 149 µM)	≥ 64 mg/L
CC(C)c1ccc(NC(=O)OC(Cn2ccnc2)c2ccc(F)cc2)cc1 (racemic)	39.6 mg/L (≈ 108 µM)	16 mg/L (≈ 43.5 µM)	64 mg/L (≈ 174 µM)	4 mg/L (≈ 10.9 µM)	16 mg/L (≈ 43.5 µM)	16 mg/L (≈ 43.5 µM)	≥ 64 mg/L	> 64 mg/L	64 mg/L (≈ 174 µM)	> 64 mg/L	2 mg/L (≈ 5.44 µM)	68.4 mg/L (≈ 186 µM)	4 mg/L (≈ 10.9 µM)	128 mg/L (≈ 348 µM)	16 mg/L (≈ 43.5 µM)	> 64 mg/L	1 mg/L (≈ 2.72 µM)
OC(Cn1ccnc1)c1ccc(F)cc1 (racemic)	101 mg/L (≈ 491 µM)	128 mg/L (≈ 621 µM)	128 mg/L (≈ 621 µM)	16 mg/L (≈ 77.6 µM)	32 mg/L (≈ 155 µM)	> 64 mg/L	> 64 mg/L	16 mg/L (≈ 77.6 µM)	64 mg/L (≈ 310 µM)	> 64 mg/L	> 64 mg/L	104 mg/L (≈ 504 µM)	128 mg/L (≈ 621 µM)	128 mg/L (≈ 621 µM)	> 64 mg/L	> 64 mg/L	> 64 mg/L
O=C(OC(Cn1ccnc1)c1ccccc1)c1ccc(C(F)(F)F)cc1 (racemic)	33.1 mg/L (≈ 91.9 µM)	8 mg/L (≈ 22.2 µM)	64 mg/L (≈ 178 µM)	4 mg/L (≈ 11.1 µM)	8 mg/L (≈ 22.2 µM)	32 mg/L (≈ 88.8 µM)	≥ 64 mg/L	8 mg/L (≈ 22.2 µM)	64 mg/L (≈ 178 µM)	16 mg/L (≈ 44.4 µM)	8 mg/L (≈ 22.2 µM)	55.5 mg/L (≈ 154 µM)	32 mg/L (≈ 88.8 µM)	128 mg/L (≈ 355 µM)	> 64 mg/L	64 mg/L (≈ 178 µM)	8 mg/L (≈ 22.2 µM)
CC(C)c1ccc(NC(=O)OC(Cn2ccnc2)c2ccc(Cl)cc2)cc1 (racemic)	60 mg/L (≈ 156 µM)	64 mg/L (≈ 167 µM)	128 mg/L (≈ 333 µM)	> 64 mg/L	16 mg/L (≈ 41.7 µM)	> 64 mg/L	> 64 mg/L	> 64 mg/L	> 64 mg/L	> 64 mg/L	4 mg/L (≈ 10.4 µM)	115 mg/L (≈ 299 µM)	128 mg/L (≈ 333 µM)	128 mg/L (≈ 333 µM)	> 64 mg/L	> 64 mg/L	16 mg/L (≈ 41.7 µM)
O=C(COc1ccccc1)OC(Cn1ccnc1)c1ccc(Cl)cc1 (racemic)	67.7 mg/L (≈ 190 µM)	64 mg/L (≈ 179 µM)	128 mg/L (≈ 359 µM)	4 mg/L (≈ 11.2 µM)	16 mg/L (≈ 44.8 µM)	8 mg/L (≈ 22.4 µM)	> 64 mg/L	16 mg/L (≈ 44.8 µM)	16 mg/L (≈ 44.8 µM)	> 64 mg/L	4 mg/L (≈ 11.2 µM)	51.3 mg/L (≈ 144 µM)	16 mg/L (≈ 44.8 µM)	128 mg/L (≈ 359 µM)	> 64 mg/L	32 mg/L (≈ 89.7 µM)	2 mg/L (≈ 5.61 µM)
O=C(OC(Cn1ccnc1)c1ccc(F)cc1)c1cccc(C(F)(F)F)c1 (racemic; 3b)	27.7 mg/L (≈ 73.2 µM)	8 mg/L (≈ 21.1 µM)	16 mg/L (≈ 42.3 µM)	> 64 mg/L	2 mg/L (≈ 5.29 µM)	4 mg/L (≈ 10.6 µM)	> 64 mg/L	> 64 mg/L	8 mg/L (≈ 21.1 µM)	4 mg/L (≈ 10.6 µM)	8 mg/L (≈ 21.1 µM)	52.9 mg/L (≈ 140 µM)	8 mg/L (≈ 21.1 µM)	128 mg/L (≈ 338 µM)	> 64 mg/L	> 8 mg/L	16 mg/L (≈ 42.3 µM)
Cl.O=C(OC(Cn1ccnc1)c1ccc(Cl)cc1)c1cccc(C(F)(F)F)c1 (racemic)	46.3 mg/L	8 mg/L	16 mg/L	0.5 mg/L	8 mg/L	8 mg/L	> 64 mg/L	32 mg/L	32 mg/L	32 mg/L	4 mg/L	43.8 mg/L	32 mg/L	128 mg/L	32 mg/L	> 64 mg/L	8 mg/L
O=C(OC(Cn1ccnc1)c1ccccc1)c1cccc(C(F)(F)F)c1 (racemic)	91.4 mg/L (≈ 254 µM)	64 mg/L (≈ 178 µM)	128 mg/L (≈ 355 µM)	32 mg/L (≈ 88.8 µM)	≥ 64 mg/L	8 mg/L (≈ 22.2 µM)	≥ 64 mg/L	> 64 mg/L	64 mg/L (≈ 178 µM)	> 64 mg/L	32 mg/L (≈ 88.8 µM)	85 mg/L (≈ 236 µM)	64 mg/L (≈ 178 µM)	128 mg/L (≈ 355 µM)	> 64 mg/L	64 mg/L (≈ 178 µM)	≥ 64 mg/L
Cl.O=C(OC(Cn1ccnc1)c1ccc(F)cc1)c1cccc(C(F)(F)F)c1 (racemic; 4b)	34.3 mg/L	8 mg/L	64 mg/L	1 mg/L	8 mg/L	8 mg/L	≥ 64 mg/L	32 mg/L	16 mg/L	32 mg/L	8 mg/L	22.6 mg/L	16 mg/L	32 mg/L	64 mg/L	32 mg/L	8 mg/L
O=C(Nc1cc(Cl)nc(Cl)c1)OC(Cn1ccnc1)c1ccc(Cl)cc1 (racemic)	119 mg/L (≈ 289 µM)	128 mg/L (≈ 311 µM)	128 mg/L (≈ 311 µM)	> 64 mg/L	> 64 mg/L	> 64 mg/L	> 64 mg/L	> 64 mg/L	> 64 mg/L	> 64 mg/L	> 64 mg/L	121 mg/L (≈ 294 µM)	128 mg/L (≈ 311 µM)	128 mg/L (≈ 311 µM)	> 64 mg/L	> 64 mg/L	> 64 mg/L
